Reference: ChEMBL document CHEMBL1800056, “Discovery of 2-(6-{[(6-fluoroquinolin-2-yl)methyl]amino}bicyclo[3.1.0]hex-3-yl)-N-hydroxypyrimidine-5-carboxamide (CHR-3996), a class I selective orally active histone deacetylase inhibitor” (J Med Chem, 2010)
In brackets after ≈: the same amount, converted by molar mass.

Key:
[1] = test system: HCT-116; assay: Antiproliferative activity against human HCT116 cells after 72 hrs by WST-1 assay; format: functional
Procedure, shortened: (§1)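 Cells seeded at (1-5) × 10³/well in serum-containing medium for 24 h at 37 °C, 5% CO₂. Inhibitor added at 0.6-10000 nM for 72 h, with WST-1 pulse over the final 4 h. Formazan read at 450 nm (reference 650 nm). Expressed as % inhibition of vehicle response; GI50 is the concentration inhibiting 50% of vehicle response; n = 6 replicates.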

[2] = Ratio of GI50 for human HCT116 cells to IC50 for HDAC in human HeLa cell nuclear extracts
Procedure, shortened: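 Cell/enzyme ratio = HCT116 GI50 divided by HDAC IC50. Enzyme: HeLa nuclear extract (10 μg protein), 5 min preincubation, then Fluor de Lys substrate 62.5 μM, 15 min at room temperature. Stopped with developer containing trichostatin A; fluorescence ex 355/em 455 nm; eight concentrations in duplicate. Cells: HCT116, 72 h exposure (0.6-10000 nM), WST-1 read at 450 nm, n = 6.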

[3] = target: Histone deacetylase; assay: Inhibition of HDAC in human HeLa cells nuclear extract using fluor de Lys as substrate preincubated for 5 mins by fluorometric analysis; format: cell-based
[4] = AUC (0 to t) in spleen of CD1 mouse at 3 mg/kg, po; format: ADME, organism-based; design: dose 3 mg/kg, route oral
Procedure, shortened: (§2)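 Oral cassette PK in CD1 mice: four compounds per cassette, each at 3 mg/kg po. AUC0-t (ng h/mL) measured in plasma and spleen; spleen/plasma AUC ratio reported.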

[5] = test system: Spleen; assay: Ratio of AUC (0 to t) in spleen to plasma of CD1 mouse at 3 mg/kg, po; conditions: in vivo
[6] = AUC (0 to t) in plasma of CD1 mouse at 3 mg/kg, po; format: ADME, organism-based; design: dose 3 mg/kg, route oral; procedure, shortened: as §2
[7] = test system: HepG2; assay: Antiproliferative activity against human HepG2 cells after 72 hrs by WST-1 assay; format: functional; procedure, shortened: as §1
[8] = test system: MIA PaCa-2; assay: Antiproliferative activity against human MIAPaCa2 cells after 72 hrs by WST-1 assay; format: functional; procedure, shortened: as §1
[9] = test system: HCT-116; assay: Cell cycle arrest in human HCT116 cells assessed as accumulation at sub-G1 phase at 300 nM after 15 hrs by propidium iodide staining based flow cytometric analysis; format: functional
[10] = test system: U-937; assay: Antiproliferative activity against human U937 cells after 72 hrs by WST-1 assay; format: functional; procedure, shortened: as §1
[11] = test system: MG-63; assay: Antiproliferative activity against human MG63 cells after 72 hrs by WST-1 assay; format: functional; procedure, shortened: as §1
[12] = test system: A2780; assay: Antiproliferative activity against human A2780 cells after 72 hrs by WST-1 assay; format: functional; procedure, shortened: as §1
[13] = test system: MOLT-4; assay: Antiproliferative activity against human MOLT4 cells after 72 hrs by WST-1 assay; format: functional; procedure, shortened: as §1
[14] = test system: HCT-116; assay: Cell cycle arrest in human HCT116 cells assessed as accumulation at G2/M phase at 300 nM after 15 hrs by propidium iodide staining based flow cytometric analysis; format: functional
[15] = Antiproliferative activity against human […] cells after 72 hrs by WST-1 assay; format: functional; procedure, shortened: as §1
[16] = test system: A549; assay: Antiproliferative activity against human A549 cells after 72 hrs by WST-1 assay; format: functional; procedure, shortened: as §1
[17] = test system: HCT-116; assay: Cell cycle arrest in human HCT116 cells assessed as accumulation at S phase at 300 nM after 15 hrs by propidium iodide staining based flow cytometric analysis; format: functional
[18] = test system: COR-L23; assay: Antiproliferative activity against doxorubicin-resistant human COR-L23 cells after 72 hrs by WST-1 assay; format: functional; procedure, shortened: as §1
[19] = test system: HCT-116; assay: Cell cycle arrest in human HCT116 cells assessed as accumulation at G1 phase at 300 nM after 15 hrs by propidium iodide staining based flow cytometric analysis; format: functional
[20] = test system: LoVo; assay: Antiproliferative activity against human LoVo cells after 72 hrs by WST-1 assay; format: functional; procedure, shortened: as §1
[21] = test system: COR-L23; assay: Antiproliferative activity against human COR-L23 cells after 72 hrs by WST-1 assay; format: functional; procedure, shortened: as §1
[22] = target: Cytochrome P450 2D6 (Homo sapiens, UniProt P10635); assay: Inhibition of CYP2D6; format: ADME
[23] = Aqueous solubility of the compound in PBS at pH 7.4; format: physicochemical
[24] = Clearance in mouse liver microsomes assessed as compound remaining after 30 mins; format: ADME, Microsome; conditions: read-out: Activity
[25] = target: Cytochrome P450 2C19 (Homo sapiens, UniProt P33261); assay: Inhibition of CYP2C19; format: ADME
[26] = target: Cytochrome P450 3A4 (Homo sapiens, UniProt P08684); assay: Inhibition of CYP3A4; format: ADME
[27] = Aqueous solubility of the compound in PBS at pH 5.5; format: physicochemical
[28] = Clearance in human liver microsomes assessed as compound remaining after 30 mins; format: ADME, Microsome; conditions: read-out: Activity

Chain of Cytochrome P450 2D6 (P10635 whole entry): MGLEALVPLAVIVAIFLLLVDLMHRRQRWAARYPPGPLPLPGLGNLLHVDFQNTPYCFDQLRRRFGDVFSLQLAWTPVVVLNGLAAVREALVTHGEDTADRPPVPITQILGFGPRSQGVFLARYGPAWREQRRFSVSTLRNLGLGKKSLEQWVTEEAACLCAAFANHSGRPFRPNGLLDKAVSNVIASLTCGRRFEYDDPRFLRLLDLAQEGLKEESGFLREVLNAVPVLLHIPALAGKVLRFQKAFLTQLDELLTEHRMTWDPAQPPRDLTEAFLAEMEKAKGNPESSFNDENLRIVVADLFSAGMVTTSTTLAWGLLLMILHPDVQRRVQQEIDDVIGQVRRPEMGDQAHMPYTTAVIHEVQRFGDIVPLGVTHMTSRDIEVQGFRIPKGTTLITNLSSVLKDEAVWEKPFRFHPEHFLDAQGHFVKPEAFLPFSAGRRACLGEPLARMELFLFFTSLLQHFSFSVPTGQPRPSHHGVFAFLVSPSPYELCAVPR
Chain of Cytochrome P450 2C19 (P33261 whole entry): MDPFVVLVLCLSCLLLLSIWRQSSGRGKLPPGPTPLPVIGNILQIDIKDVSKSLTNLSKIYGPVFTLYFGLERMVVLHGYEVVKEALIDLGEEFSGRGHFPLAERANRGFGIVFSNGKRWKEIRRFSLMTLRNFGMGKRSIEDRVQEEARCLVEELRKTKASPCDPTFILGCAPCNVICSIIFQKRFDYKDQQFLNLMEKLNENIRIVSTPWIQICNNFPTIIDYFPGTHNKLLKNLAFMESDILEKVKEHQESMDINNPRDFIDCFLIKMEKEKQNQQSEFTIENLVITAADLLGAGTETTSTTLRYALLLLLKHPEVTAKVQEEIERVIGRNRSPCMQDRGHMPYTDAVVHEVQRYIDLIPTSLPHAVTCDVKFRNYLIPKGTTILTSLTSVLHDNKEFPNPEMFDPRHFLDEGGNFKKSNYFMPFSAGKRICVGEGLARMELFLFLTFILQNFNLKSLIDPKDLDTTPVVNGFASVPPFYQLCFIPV
Chain of Cytochrome P450 3A4 (P08684 whole entry): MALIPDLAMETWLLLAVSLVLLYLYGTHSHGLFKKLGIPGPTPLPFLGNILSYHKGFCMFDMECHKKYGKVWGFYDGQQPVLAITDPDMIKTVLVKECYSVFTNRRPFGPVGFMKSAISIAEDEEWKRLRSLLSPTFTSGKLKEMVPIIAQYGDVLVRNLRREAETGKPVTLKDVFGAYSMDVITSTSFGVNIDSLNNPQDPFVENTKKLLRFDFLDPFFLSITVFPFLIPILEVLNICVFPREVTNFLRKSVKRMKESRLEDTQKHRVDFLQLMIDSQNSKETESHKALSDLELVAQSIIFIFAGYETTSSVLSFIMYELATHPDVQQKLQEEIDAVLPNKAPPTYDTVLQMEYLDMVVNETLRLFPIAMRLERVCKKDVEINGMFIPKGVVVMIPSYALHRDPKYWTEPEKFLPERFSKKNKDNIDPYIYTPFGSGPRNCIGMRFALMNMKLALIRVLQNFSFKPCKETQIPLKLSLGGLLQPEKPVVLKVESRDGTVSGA

SMILES	GI50 ([1]; Homo sapiens, HCT-116, 72 h)	IC50 [3]	Ratio [2]	also measured
CN([C@H]1[C@@H]2CN(c3ncc(C(=O)NO)cn3)C[C@@H]21)S(=O)(=O)c1ccc2ccccc2c1	1 µM	0.023 µM	44	
O=C(NO)c1cnc(N2C[C@@H]3[C@H](C2)[C@H]3NCc2ccc(OC(F)(F)F)cc2)nc1	0.12 µM	0.015 µM	8	AUC(0-t) [4]: 251 ng·h/mL; Ratio [5]: 3; AUC(0-t) [6]: 83 ng·h/mL
O=C(NO)c1cnc(N2C[C@@H]3[C@H](C2)[C@H]3NCc2ccc(C(F)(F)F)cc2)nc1	0.7 µM	0.034 µM	21	
N#Cc1ccc(CN[C@H]2[C@@H]3CN(c4ncc(C(=O)NO)cn4)C[C@@H]32)cc1	0.27 µM	0.03 µM	9	
O=C(NO)c1cnc(N2C[C@@H]3[C@H](C2)[C@H]3NCc2cc(C(F)(F)F)cc(C(F)(F)F)c2)nc1	0.2 µM	0.016 µM	12.5	
O=C(NO)c1cnc(N2C[C@@H]3[C@H](C2)[C@H]3NC(=O)c2ccc3ccccc3c2)nc1	0.41 µM	0.013 µM	32	
O=C(CCCCCCC(=O)Nc1ccccc1)NO [VORINOSTAT]				GI50 [7]: 4.6 µM; GI50 [1]: 0.74 µM; GI50 [8]: 3.5 µM; Activity [9]: 19%; GI50 [10]: 0.45 µM; GI50 [11]: > 10 µM; GI50 [12]: 3.15 µM; GI50 [13]: 0.67 µM; Activity [14]: 32%; GI50 [15]: 2.1 µM; GI50 [16]: 5.7 µM; Activity [17]: 14%; GI50 [18]: 3.3 µM; Activity [19]: 35%; GI50 [20]: 1.7 µM; GI50 [21]: 1.1 µM
O=C(NO)c1cnc(N2C[C@@H]3[C@H](C2)[C@H]3NCCc2ccccc2)nc1	0.28 µM	0.034 µM	8	
O=C(NO)c1cnc(N2C[C@@H]3[C@H](C2)[C@H]3NCc2ccc3ccccc3c2)nc1	0.16 µM	0.0124 µM	13	AUC(0-t) [4]: 145 ng·h/mL; IC50 [22]: > 50 µM; solubility [23]: 12 µg/mL (≈ 32 µM); remaining at 0.5 h [24]: 100%; IC50 [25]: > 50 µM; Ratio [5]: 2.9; AUC(0-t) [6]: 50 ng·h/mL; IC50 [26]: > 50 µM; solubility [27]: 208 µg/mL (≈ 554 µM); remaining at 0.5 h [28]: 40%
O=C(NO)c1cnc(N2C[C@@H]3[C@H](C2)[C@H]3NCc2ccc(Oc3ccccc3)cc2)nc1	0.12 µM	0.016 µM	7.5	AUC(0-t) [4]: 219 ng·h/mL; Ratio [5]: 4.2; AUC(0-t) [6]: 52 ng·h/mL
COc1ccc(CN[C@H]2[C@@H]3CN(c4ncc(C(=O)NO)cn4)C[C@@H]32)cc1	0.19 µM	0.02 µM	9.5	
O=C(NO)c1cnc(N2C[C@@H]3[C@H](C2)[C@H]3NCc2ccc(Br)cc2)nc1	0.25 µM	0.014 µM	18	
O=C(NO)c1cnc(N2C[C@@H]3[C@H](C2)[C@H]3NCC2CCCCC2)nc1	0.16 µM	0.044 µM	4	
O=C(NO)c1cnc(N2C[C@@H]3[C@H](C2)[C@H]3NS(=O)(=O)c2cccs2)nc1	> 10 µM	0.027 µM	>370	

Now from value to molecule, other results behind:

GI50 ([1]; Homo sapiens, HCT-116, 72 h)	IC50 [3]	SMILES	Ratio [2]	also measured
	0.009 µM	O=C(NO)c1cnc(N2C[C@@H]3[C@H](C2)[C@H]3NCc2ccc3ccccc3n2)nc1		AUC(0-t) [4]: 294 ng·h/mL; Ratio [5]: 7; AUC(0-t) [6]: 42 ng·h/mL
0.056 µM	0.014 µM	O=C(NO)c1cnc(N2C[C@@H]3[C@H](C2)[C@H]3NCc2ccc(-c3ccccc3)cc2)nc1	4	
5.1 µM	0.057 µM	O=C(NO)c1cnc(N2C[C@@H]3[C@H](C2)[C@H]3NC(=O)c2ccccc2)nc1	89	
3.6 µM	0.04 µM	O=C(NO)c1cnc(N2C[C@@H]3[C@H](C2)[C@H]3NC(=O)c2cccs2)nc1	90	
0.38 µM	0.027 µM	O=C(NO)c1cnc(N2C[C@@H]3[C@H](C2)[C@H]3NCc2ccc(F)cc2)nc1	14	
0.41 µM	0.022 µM	CCCCc1ccc(CN[C@H]2[C@@H]3CN(c4ncc(C(=O)NO)cn4)C[C@@H]32)cc1	18	
0.44 µM	0.0065 µM	O=C(NO)c1cnc(N2C[C@@H]3[C@H](C2)[C@H]3NS(=O)(=O)c2ccc3ccccc3c2)nc1	73	IC50 [22]: 10 µM; solubility [23]: 34 µg/mL (≈ 79.9 µM); remaining at 0.5 h [24]: 66%; IC50 [25]: 10 µM; IC50 [26]: 10 µM; solubility [27]: 74 µg/mL (≈ 174 µM); remaining at 0.5 h [28]: 43%
0.37 µM	0.032 µM	O=C(NO)c1cnc(N2CC3C(CNCc4ccc5ccccc5c4)C3C2)nc1 (centres undefined)	12	
0.2 µM	0.016 µM	O=C(NO)c1cnc(N2C[C@@H]3[C@H](C2)[C@H]3NCc2cc(F)cc(F)c2)nc1	13	
0.12 µM	0.01 µM	O=C(NO)c1cnc(N2C[C@@H]3[C@H](C2)[C@H]3NCc2ccccc2)nc1	12	
